In brackets after ≈: the same amount, converted by molar mass. Activity calls are given as the source filed them. The rule behind the calls is not given here.

The subject of data set [1] is Staphylococcus aureus. The data set is described as follows: Antibacterial activity against methicillin-susceptible Staphylococcus aureus ATCC 25923 assessed as zone of inhibition at 30 ug after 18 hrs by disk diffusion method. Conditions: ATCC 25923, 18 h, read-out: DIZ. In kind it is functional. The method in brief: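 Disks 6 mm in diameter; a 6 mm zone means no growth inhibition. The diameters of complete-inhibition zones are averaged over at least three independent experiments and reported with standard errors.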

For data set [2], the system named is Staphylococcus aureus. The data set is described as follows: Antibacterial activity against methicillin-resistant Staphylococcus aureus USA300 SF8300 assessed as zone of inhibition at 30 ug after 18 hrs by disk diffusion method. In kind it is functional. Conditions: USA300 SF8300, 18 h, read-out: DIZ. Summed up:
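Disk diffusion on 6 mm paper disks, with methicillin-susceptible S. aureus ATCC 25923 as the control strain alongside MRSA USA300 SF8300. The read-out is the diameter of the complete inhibition zone, averaged over at least three independent experiments and reported with standard errors. A 6 mm zone means no growth inhibition.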
In general terms: Agar diffusion results depend on both activity and mobility in agar.

Data set [3] relates to Staphylococcus aureus. The data set is described as follows: Bactericidal activity against methicillin-resistant Staphylococcus aureus USA300 SF8300 after 18 to 20 hrs. In kind it is functional. The method in brief: (§1)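 Broth microdilution to find MIC and MBC against MRSA USA300 SF8300. Each compound was serially 2-fold diluted starting from its stock concentration.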
Data set [4] has as its system Staphylococcus aureus. The data set is described as follows: Antibacterial activity against methicillin-resistant Staphylococcus aureus USA300 SF8300 assessed as growth inhibition after 18 to 20 hrs by microdilution assay. In kind it is functional. The method in brief:
as §1
(In general: Dilution methods test growth across graded concentrations, often in twofold steps.)

In data set [5] the test system is A549. The experiment in a line: Cytotoxicity against human A549 cells assessed as reduction in cell viability after 24 to 48 hrs by Presto Blue assay. It is filed as cell-based.
Data set [6] concerns Staphylococcus aureus. The experiment in a line: Bactericidal activity against methicillin-susceptible Staphylococcus aureus ATCC 29213 after 18 to 20 hrs. In kind it is functional. Summed up: (§2)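 Broth microdilution gives both MIC and MBC. Each compound is serially 2-fold diluted starting from its stock concentration.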
The subject of data set [7] is Staphylococcus aureus. The experiment in a line: Antibacterial activity against methicillin-susceptible Staphylococcus aureus ATCC 29213 assessed as growth inhibition after 18 to 20 hrs by microdilution assay. It is filed as functional. Summed up:
as §2

Data set [8] concerns HEK293. The experiment in a line: Cytotoxicity against human HEK293 cells assessed as reduction in cell viability after 24 to 48 hrs by […] assay.
In data set [9] the test system is A549. The experiment in a line: Cytotoxicity against human A549 cells assessed as cells detachment at 50 uM after 10 mins by microscopic analysis. In kind it is cell-based. Conditions: a549, 10 min.
Data set [10] relates to A549. The data set is described as follows: Cytotoxicity against human A549 cells assessed as cells detachment at 12.5 uM after 2 hrs by microscopic analysis. It is filed as cell-based. Conditions: a549, 2 h.
The test system of data set [11] is HEK293. The experiment in a line: Cytotoxicity against human HEK293 cells assessed as cells detachment at 50 uM after 10 mins by microscopic analysis. In kind it is cell-based. The following applies: hek293, 10 min.
Data set [12] relates to Staphylococcus aureus. The experiment in a line: Antibacterial activity against methicillin-susceptible Staphylococcus aureus RF122 infected in A549 cells assessed as inhibition of bacterial invasion at 1.5 uM after 1 hr. In kind it is functional, organism-based. The method in brief: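 Invasion assay in human epithelial A549 cells infected with S. aureus while the test compound was present. Concentrations were held below those that damage A549 cells. Both non-invading and invading bacteria were then cultured to rule out effects on bacterial growth.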

In data set [13] the test system is HEK293. The data set is described as follows: Cytotoxicity against human HEK293 cells assessed as cells detachment at 12.5 uM after 2 hrs by microscopic analysis. Conditions: hek293, 2 h. It is filed as cell-based.

As to `CC(C)=CCc1c2c(c(O)c3c1O[C@@]14C(C[C@H]5CC1C(C)(C)O[C@]4(C/C=C(\C)C=O)C5=O)C3=O)C=CC(C)(C)O2` (stereo partly specified), the zone of inhibition at 30 µg/disc with Staphylococcus aureus [1] and in the data set on Staphylococcus aureus [2] was 6 mm throughout.

Turning to `CC(C)=CCc1c2c(c(O)c3c1O[C@@]14C(=C[C@H]5CC1C(C)(C)O[C@]4(C/C=C(/C)C(=O)N[C@@H](CCC(=O)NC(c1ccccc1)(c1ccccc1)c1ccccc1)C(=O)O)C5=O)C3=O)C=CC(C)(C)O2`, the zone of inhibition at 30 µg/disc amounted to 6.89 mm with Staphylococcus aureus [1] and 8.21 mm with Staphylococcus aureus [2].

As to `CC(C)=CCc1c2c(c(O)c3c1O[C@@]14C(=C[C@H]5CC1C(C)(C)O[C@]4(C/C=C(/C)C(=O)N[C@@H](CCC(=O)O)C(=O)O)C5=O)C3=O)C=CC(C)(C)O2`, the zone of inhibition at 30 µg/disc in the data set with Staphylococcus aureus [1] and in the data set on Staphylococcus aureus [2] was 6 mm throughout.

The term MBC denotes the lowest tested concentration that kills the bacteria rather than only halting them. Read a high MBC as less potent killing. The MIC is the lowest concentration that inhibits growth of the organism. One may read the IC50 as the concentration at which inhibition is half-maximal. On to `CC[C@H](C)[C@H](NC(=O)/C(C)=C\C[C@]12OC(C)(C)C3C[C@H](C=C4C(=O)c5c(O)c6c(c(CC=C(C)C)c5O[C@@]431)OC(C)(C)C=C6)C2=O)C(=O)O`, for which the results for the zone of inhibition at 30 µg/disc in the data set on Staphylococcus aureus [1] and with Staphylococcus aureus [2] were 15.9 mm and 19.4 mm, respectively. Moreover, the values for the MBC with Staphylococcus aureus [3] and in the data set with Staphylococcus aureus [6] were 50 µM (≈ 33.7 µg/mL) and 25 µM (≈ 16.8 µg/mL), respectively. Moreover, the MIC with Staphylococcus aureus [4] and in the data set with Staphylococcus aureus [7] was 25 µM (≈ 16.8 µg/mL) each time. The IC50 in the data set on A549 [5] is 24.5 µM.

Take `CC(C)=CCc1c2c(c(O)c3c1O[C@@]14C(=C[C@H]5CC1C(C)(C)O[C@]4(C/C=C(/C)C(=O)N[C@@H](CO)C(=O)O)C5=O)C3=O)C=CC(C)(C)O2`: the zone of inhibition at 30 µg/disc in the data set on Staphylococcus aureus [1] came out at 6.09 mm; with Staphylococcus aureus [2], 6.28 mm.

On to `CC(C)=CCC[C@]1(C)C=Cc2c(O)c3c(c(CC=C(C)C)c2O1)O[C@]12C(=C[C@@H]4C[C@H]1C(C)(C)O[C@@]2(C/C=C(/C)C(=O)O)C4=O)C3=O` [GAMBOGIC ACID], for which the zone of inhibition at 30 µg/disc was determined as 16.6 mm in the data set with Staphylococcus aureus [1] and 17.3 mm with Staphylococcus aureus [2]. The results for the MBC in the data set on Staphylococcus aureus [3] and with Staphylococcus aureus [6] were 50 µM (≈ 31.4 µg/mL) and 25 µM (≈ 15.7 µg/mL), respectively. Moreover, the values for the MIC in the data set with Staphylococcus aureus [4] and in the data set with Staphylococcus aureus [7] were 25 µM (≈ 15.7 µg/mL) and 12.5 µM (≈ 7.86 µg/mL), respectively. The IC50 in the data set with A549 [5] is 3.4 µM; in the data set with HEK293 [8], 1.72 µM.

As for `CC(C)=CCc1c2c(c(O)c3c1O[C@@]14C(=C[C@H]5CC1C(C)(C)O[C@]4(C/C=C(/C)C(=O)O)C5=O)C3=O)C=CC(C)(C)O2`, the Activity entry with A549 [9], with A549 [10], in the data set with HEK293 [11] and with HEK293 [13] was “Toxic” throughout. The values for the zone of inhibition at 30 µg/disc with Staphylococcus aureus [1] and in the data set on Staphylococcus aureus [2] were 19.2 mm and 19.5 mm, respectively. In addition, the MBC amounted to 25 µM (≈ 14 µg/mL) against Staphylococcus aureus [3] and 12.5 µM (≈ 7.01 µg/mL) in the data set on Staphylococcus aureus [6]. For the same compound, the MIC with Staphylococcus aureus [4] and with Staphylococcus aureus [7] was 12.5 µM (≈ 7.01 µg/mL) throughout. Further, the IC50 was 3.5 µM with A549 [5] and 2.33 µM in the data set with HEK293 [8]. In the data set on Staphylococcus aureus [12], the inhibition result is “inactive”.

For `CC(C)=CCc1c2c(c(O)c3c1O[C@@]14C(=C[C@H]5CC1C(C)(C)O[C@]4(C/C=C(/C)C(=O)N1CCC[C@H]1C(=O)O)C5=O)C3=O)C=CC(C)(C)O2`, the zone of inhibition at 30 µg/disc was 13.1 mm in the data set on Staphylococcus aureus [1] and 15.9 mm in the data set on Staphylococcus aureus [2]. In addition, the MBC in the data set with Staphylococcus aureus [3] is over 100 µM; with Staphylococcus aureus [6], 100 µM (≈ 65.8 µg/mL). Further, the minimum inhibitory concentration (MIC) in the data set with Staphylococcus aureus [4] amounted to 100 µM (≈ 65.8 µg/mL); with Staphylococcus aureus [7], 50 µM (≈ 32.9 µg/mL). In addition, in the data set on A549 [5], the IC50 is 21.1 µM.

In the case of `CC(C)=CCc1c2c(c(O)c3c1O[C@@]14C(=C[C@H]5CC1C(C)(C)O[C@]4(C/C=C(/C)C(=O)N[C@@H](Cc1ccccc1)C(=O)O)C5=O)C3=O)C=CC(C)(C)O2`, the results for the zone of inhibition at 30 µg/disc in the data set with Staphylococcus aureus [1] and in the data set with Staphylococcus aureus [2] were 17.1 mm and 16.3 mm, respectively. For the same compound, the values for the MBC against Staphylococcus aureus [3] and against Staphylococcus aureus [6] were 25 µM (≈ 17.7 µg/mL) and 12.5 µM (≈ 8.85 µg/mL), respectively. The MIC was found to be 25 µM (≈ 17.7 µg/mL) in the data set with Staphylococcus aureus [4] and 12.5 µM (≈ 8.85 µg/mL) in the data set on Staphylococcus aureus [7]. The IC50 in the data set with A549 [5] worked out at 12.2 µM.

For `CC(C)=CCc1c2c(c(O)c3c1O[C@@]14C(=C[C@H]5CC1C(C)(C)O[C@]4(C/C=C(/C)C(=O)N[C@@H](CCC(=O)OCc1ccccc1)C(=O)O)C5=O)C3=O)C=CC(C)(C)O2`, the zone of inhibition at 30 µg/disc in the data set on Staphylococcus aureus [1] was determined as 6.53 mm.

The values above are taken from ChEMBL document CHEMBL3808328, “Caged xanthones: Potent inhibitors of global predominant MRSA USA300” (Bioorg Med Chem Lett, 2016).
